By IC50 is commonly meant the concentration at which inhibition is half-maximal. Read a high IC50 as weaker potency. For orientation: MIC means the lowest concentration found to suppress growth. A lower MIC goes with greater potency.

For assay [1], the system named is Mycobacterium tuberculosis. Put plainly: Antimycobacterial activity against isoniazid-resistant Mycobacterium tuberculosis MYC5165 after 6 days by MTT assay. It is filed as functional, organism-based. As to conditions: MYC5165, 144 h. In a few lines:
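Twofold serial compound dilutions in Middlebrook 7H9 broth were inoculated with bacterial suspension in 7H9 (H37Rv, or INH-resistant MYC5165) and incubated 6 days. MTT (1 mg/mL) was then added, followed by 1 more day of incubation, solubilisation buffer, and OD read at 570 nm. MIC was the lowest concentration inhibiting growth relative to untreated bacilli, and IC50 was also determined.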
(Tetrazolium assays rely on reduction of a dye to a coloured formazan, in cell work by metabolically active cells.)

Assay [2] concerns Mycobacterium tuberculosis. Description: Ratio of MIC for isoniazid to compound MIC isoniazid-resistant Mycobacterium tuberculosis MYC5165 after 6 days by MTT assay. It is filed as functional.
Assay [3] can be described thus: Selectivity ratio of CC50 for human MRC5 cells to MIC for isoniazid-resistant Mycobacterium tuberculosis MYC5165. It is filed as functional.

Molecules are shown by their SMILES. Values after ≈ are worked out from the molar mass of the structure shown.

`NCCc1cc2c(O)c(c1)Cc1cc(CCN)cc(c1O)Cc1cc(CCN)cc(c1O)Cc1cc(CCN)cc(c1O)C2`: in assay [1], the IC50 was 700 nM and the MIC worked out at 3.2 µM (≈ 1.91 µg/mL).

The compound `Cc1ccc(-c2ccc(COc3c4cc(CCNC(=N)N)cc3Cc3cc(CCNC(=N)N)cc(c3O)Cc3cc(CCNC(=N)N)cc(c3OCc3ccc(-c5ccc(C)cn5)nc3)Cc3cc(CCNC(=N)N)cc(c3O)C4)cn2)nc1.O=C(O)C(F)(F)F` displayed an IC50 in assay [1] of 100 nM. In assay [1], this compound registered an MIC of 0.4 µM. The Ratio is 15 in assay [2] and 85 in assay [3].

In assay [1], `Cc1ccc(-c2ccc(COc3c4cc(CCN)cc3Cc3cc(CCN)cc(c3O)Cc3cc(CCN)cc(c3OCc3ccc(-c5ccc(C)cn5)nc3)Cc3cc(CCN)cc(c3O)C4)cn2)nc1` gave a half-maximal inhibitory concentration (IC50) of 500 nM and a minimum inhibitory concentration (MIC) of 1.6 µM (≈ 1.54 µg/mL).

`O=C(O)c1cn(C2CC2)c2cc(N3CCNCC3)c(F)cc2c1=O` [CIPROFLOXACIN] displayed a minimum inhibitory concentration (MIC) in assay [1] of 2.5 µM (≈ 0.828 µg/mL).

In the case of `NNC(=O)c1ccncc1` [ISONIAZID], inhibition of growth in assay [1] (MIC) required 12.5 µM (≈ 1.71 µg/mL).

In assay [1], `N=C(N)NCCc1cc2c(O)c(c1)Cc1cc(CCNC(=N)N)cc(c1O)Cc1cc(CCNC(=N)N)cc(c1O)Cc1cc(CCNC(=N)N)cc(c1O)C2.O=C(O)C(F)(F)F` gave an IC50 of 100 nM and a minimum inhibitory concentration (MIC) of 0.8 µM. In assay [2], the Ratio is recorded as 15. The Ratio in assay [3] was 256.

The compound `Cc1csc(-c2nc(COc3c4cc(CCNC(=N)N)cc3Cc3cc(CCNC(=N)N)cc(c3O)Cc3cc(CCNC(=N)N)cc(c3OCc3csc(-c5nc(C)cs5)n3)Cc3cc(CCNC(=N)N)cc(c3O)C4)cs2)n1.O=C(O)C(F)(F)F` gave an IC50 in assay [1] of under 100 nM. Further, 0.1 µM was the least that counted as inhibitory in assay [1] (MIC). For the same compound, the Ratio in assay [2] stood at 125; in assay [3], 6.

Source of the values: ChEMBL document CHEMBL1955828, “Anti-mycobacterial activities of some cationic and anionic calix[4]arene derivatives” (Bioorg Med Chem, 2012).
